From ChEMBL document CHEMBL4118203, “Optimized synthesis and antiproliferative activity of desTHPdactylolides” (Bioorg Med Chem, 2018)

Experiments:
LNCaP = experiment: Antiproliferative activity against docetaxel-sensitive human LNCAP cells after 3 days by WST-1 assay; type: functional, cell-based; conditions: 72 h
Summary of the method: (§1)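 Cells grown at 37 °C, 5% CO2: PC-3 and LNCaP in RPMI-1640, DU145 in EMEM, each with 10% FBS and 1% penicillin/streptomycin. Plated at 3,200 cells/well and exposed to a range of doses for 3 days, with DMSO vehicle control. WST-1 reagent was then added for 3 h at 37 °C and absorbance read at 430 nm. IC50 is the mean of at least triplicate runs.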

DU-145 = experiment: Antiproliferative activity against docetaxel-sensitive human DU145 cells after 3 days by WST-1 assay; type: functional, cell-based; conditions: DU-145, 72 h; summary of the method: as §1
PC-3 [1] = experiment: Antiproliferative activity against docetaxel-sensitive human PC3 cells after 3 days by WST-1 assay; type: functional, cell-based; conditions: PC-3, 72 h; summary of the method: as §1
[2] = Antiproliferative activity against human DU145/DTX cells after 3 days by WST-1 assay; type: functional, cell-based; conditions: DU-145, 72 h
Summary of the method: (§2)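 Docetaxel-resistant lines were derived from DU145 or PC-3 over one year by stepwise-increasing docetaxel, starting at the parental IC50. Cells were kept continuously in docetaxel, with medium changed every 2–3 days. For the assay, cells were plated at 3,200/well and treated with a dose range for 3 days against DMSO vehicle. WST-1 was added for 3 h at 37 °C and absorbance read at 430 nm. IC50 is the mean of at least triplicates.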

[3] = Antiproliferative activity against human PC3/DTX cells after 3 days by WST-1 assay; type: functional, cell-based; conditions: 72 h; summary of the method: as §2
[4] = Resistance index, ratio of IC50 for human PC3/DTX cells to IC50 for docetaxel-sensitive human PC3 cells; type: functional
PC-3 [5] = experiment: Antiproliferative activity against human PC3 cells after 72 hrs by methylene blue staining based assay; type: functional, cell-based; conditions: PC-3, 72 h
[6] = Resistance index, ratio of IC50 for human DU145/DTX cells to IC50 for docetaxel-sensitive human DU145 cells; type: functional

C/C1=C/C=C/C(=O)O[C@@H](CO)C/C(C)=C/COCC/C=C/C(=O)C1
IC50 (LNCaP): > 30 µM
IC50 (DU-145): > 30 µM
IC50 (PC-3 [1]): > 30 µM
IC50 [2]: > 30 µM
IC50 [3]: > 30 µM

C/C1=C/C=C/C(=O)O[C@H](CO)C/C(C)=C/COCC/C=C/C(=O)C1
Ratio IC50 [4]: 0.9
IC50 (LNCaP): 19.3 µM
IC50 (DU-145): 17.8 µM
IC50 (PC-3 [1]): 16.1 µM
IC50 (PC-3 [5]): 3.05 µM
Ratio IC50 [6]: 0.8
IC50 [2]: 14.1 µM
IC50 [3]: 14.4 µM

C/C1=C/C=C/C(=O)O[C@@H](C=O)C/C(C)=C/COCC/C=C/C(=O)C1
Ratio IC50 [4]: 0.8
IC50 (LNCaP): 3.22 µM
IC50 (DU-145): 5.41 µM
IC50 (PC-3 [1]): 5.27 µM
Ratio IC50 [6]: 1.5
IC50 [2]: 8.03 µM
IC50 [3]: 4.41 µM

C=C1C[C@H]2C/C=C/C(=O)C/C(C)=C\C=C\C(=O)OC(C=O)C/C(C)=C/[C@@H](C1)O2 (stereo not given in full)
IC50 (PC-3 [5]): 0.75 µM

COc1ccc(COC[C@@H]2C/C(C)=C/COCC/C=C/C(=O)C/C(C)=C\C=C\C(=O)O2)cc1
Ratio IC50 [4]: >2.6
IC50 (LNCaP): 8.27 µM
IC50 (DU-145): 9.21 µM
IC50 (PC-3 [1]): 7.66 µM
Ratio IC50 [6]: >2.2
IC50 [2]: > 20 µM
IC50 [3]: > 20 µM

COc1ccc(COC[C@H]2C/C(C)=C/COCC/C=C/C(=O)C/C(C)=C\C=C\C(=O)O2)cc1
Ratio IC50 [4]: 0.6
IC50 (LNCaP): 2.85 µM
IC50 (DU-145): 3.16 µM
IC50 (PC-3 [1]): 6.31 µM
Ratio IC50 [6]: 1
IC50 [2]: 3.2 µM
IC50 [3]: 3.77 µM

C/C1=C/C=C/C(=O)O[C@H](C=O)C/C(C)=C/COCC/C=C/C(=O)C1
Ratio IC50 [4]: 1.3
IC50 (LNCaP): 13.5 µM
IC50 (DU-145): 11.6 µM
IC50 (PC-3 [1]): 11.9 µM
IC50 (PC-3 [5]): 4.02 µM
Ratio IC50 [6]: 1.3
IC50 [2]: 15.3 µM
IC50 [3]: 15.4 µM

CC(=O)O[C@@]12CO[C@@H]1C[C@H](O)[C@@]1(C)C(=O)[C@H](O)C3=C(C)[C@@H](OC(=O)[C@H](O)[C@@H](NC(=O)OC(C)(C)C)c4ccccc4)C[C@@](O)([C@@H](OC(=O)c4ccccc4)[C@H]21)C3(C)C [DOCETAXEL ANHYDROUS]
Ratio IC50 [4]: 1232
IC50 (LNCaP): 0.0002 µM
IC50 (DU-145): 0.0012 µM
IC50 (PC-3 [1]): 0.0019 µM
Ratio IC50 [6]: 7150
IC50 [2]: 8.58 µM
IC50 [3]: 2.34 µM
